These results are taken from paper PMC2903661 (Bioorganic & medicinal chemistry, 2010).

Data set [1] addresses T1, CB2 receptors (Mus musculus, UniProt P47936). Put plainly: Blocking dissection study in LPS-5-day-treated CD1 mice. It is filed as in vivo. The conditions noted are these: for reduction of the specific binding of [11C]1 in whole brain: LPS-5-day mice, AM630 3 mg/kg or GW405833 2 mg/kg s.c., normalized uptake, 60 min, control CD1 mice as measure of non-specific binding. In outline: (§1)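 Control CD1 mice, or CD1 mice 5 days after a single i.p. LPS dose (5 mg/kg in saline, strain O111:B4), received AM630 3 mg/kg or GW405833 2 mg/kg s.c. in DMSO; controls got DMSO vehicle. Radiotracer (~150 GBq/μmol) was given i.v. 30 min later, and tissues were harvested at 60 min and gamma-counted. Whole-brain uptake was %ID/g per body weight normalized by blood; mean ± SD, n=3.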

For data set [2], the target named is T1, CB2 receptors. Put plainly: Blocking dissection study in control CD1 mice. It is filed as in vivo. The settings on record: AM630 3 mg/kg or GW405833 2 mg/kg s.c., 60 min. In outline:
as §1

Data set [3] concerns the target T1, CB2 receptors. The data set is classed as in vivo. The conditions noted are these: APPswe/PS1dE9 mice.
For data set [4], the target named is T1, CB2 receptors. It is filed as in vivo, mice. In outline: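 Male CD1 mice got a single i.p. LPS dose (5 mg/kg in saline, strain O111:B4) 3 or 5 days before i.v. radiotracer; untreated CD1 mice served as controls. At 60 min, cerebellum, hippocampus, cortex, brainstem and rest of brain were dissected, weighed and gamma-counted. Uptake was %ID/g tissue (± SD, n=3), and regional ratios were taken as 5-day LPS over control.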

The target of data set [5] is T1, CB2 receptors. Put plainly: Baseline dissection biodistribution of [11C]1 in control CD1 mice. The conditions noted are these: i.v., whole body time-activity curve. It is filed as in vivo. In outline: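 Male CD-1 mice (23-28 g) received the radiotracer (specific radioactivity ~150 GBq/μmol, in saline) by lateral tail vein. They were killed by cervical dislocation at various times after injection. Organs and brain were removed and dissected on ice, then weighed and gamma-counted (counting error below 3%) against injectate aliquots as standards. Uptake was expressed as %ID/g tissue.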

T1 sequence (P47936 whole entry): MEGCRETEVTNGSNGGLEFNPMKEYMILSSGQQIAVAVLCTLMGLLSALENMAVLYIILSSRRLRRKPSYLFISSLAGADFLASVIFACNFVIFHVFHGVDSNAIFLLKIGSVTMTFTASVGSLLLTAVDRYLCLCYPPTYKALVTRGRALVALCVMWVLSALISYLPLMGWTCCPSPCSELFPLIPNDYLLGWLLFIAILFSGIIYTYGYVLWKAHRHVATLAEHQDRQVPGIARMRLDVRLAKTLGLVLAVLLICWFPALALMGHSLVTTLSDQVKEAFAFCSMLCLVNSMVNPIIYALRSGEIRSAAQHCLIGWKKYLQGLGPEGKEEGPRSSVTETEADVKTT

For the molecule `COc1ccc(C(=O)c2c(C)n(CCN3CCOCC3)c3cc(I)ccc23)cc1` [AM630], the “reduction of the specific binding of [11C]1 in whole brain” value in data set [1] was 78%. Besides, in data set [2], the “difference in normalized whole brain uptake between baseline and blockade” value is reported as “little difference”. Besides, in data set [3] (AM630, 60 min), the “reduction of radioactivity uptake by blockade in cerebellum and brainstem” value is listed as “insignificant reduction”; the “reduction of radioactivity uptake by blockade in cortex and rest of brain” value is on record as “significant reduction”. The “uptake difference between baseline and blockade, brainstem” value in data set [3] (AM630 blockade, 60 min, brainstem) is listed as 29%. For the same molecule, the “uptake difference between baseline and blockade, cerebellum” value in data set [3] (AM630 blockade, 60 min, cerebellum) is 29%. Moreover, the “uptake difference between baseline and blockade, cortex” value in data set [3] (AM630 blockade, 60 min, cortex) came to 36%. In addition, the “uptake difference between baseline and blockade, rest of brain” value in data set [3] (AM630 blockade, 60 min, rest of brain) was determined as 33%.

Consider `Cc1sc(=NC(=O)C2C(C)(C)C2(C)C)n(CCO[11CH3])c1C` [[^11C]1], for which the “specific CB2 cerebral uptake” value in data set [1] (LPS-induced mouse model of neuroinflammation, summary) is given as 78-84%. In addition, the “increase of brain uptake versus control mice, LPS three days before (Group 2)” value in data set [4] (LPS-3-day-treated CD1 mice versus control, all brain regions) is listed as “insignificant increase”. The “regional uptake ratio of Group 3 to Group 1, cerebellum” value in data set [4] (LPS-5-day-treated versus control CD1 mice, %ID/g tissue, cerebellum) came out at 1.8. The “regional uptake ratio of Group 3 to Group 1, cortex” value in data set [4] (LPS-5-day-treated versus control CD1 mice, %ID/g tissue, cortex) came out at 1.7. Besides, in data set [4] (LPS-5-day-treated versus control CD1 mice, %ID/g tissue, hippocampus), the “regional uptake ratio of Group 3 to Group 1, hippocampus” value worked out at 1.9. Further, in data set [4] (LPS-5-day-treated versus control CD1 mice, %ID/g tissue, rest of the brain), the “regional uptake ratio of Group 3 to Group 1, rest of the brain” value turned out to be 1.5. The “uptake of [11C]1 in the brain” value in data set [5] (brain) came to 0.3 %ID/g tissue. Moreover, the “uptake of [11C]1 in the heart” value in data set [5] (heart) stood at 0.7 %ID/g tissue. In addition, the “uptake of [11C]1 in the intestine” value in data set [5] (intestine) turned out to be 1.5 %ID/g tissue. Moreover, the “uptake of [11C]1 in the kidney” value in data set [5] (kidney) was determined as 2.2 %ID/g tissue. Moreover, in data set [5] (liver), the “uptake of [11C]1 in the liver” value is 4.9 %ID/g tissue. Besides, in data set [5] (spleen), the “uptake of [11C]1 in the spleen” value came to 1.3 %ID/g tissue.

As to `COc1ccc2c(c1)c(CCN1CCOCC1)c(C)n2C(=O)c1cccc(Cl)c1Cl` [GW405833], the “reduction of the specific binding of [11C]1 in whole brain” value in data set [1] worked out at 84%. Besides, in data set [2], the “difference in normalized whole brain uptake between baseline and blockade” value is “little difference”.
